The values that follow come from ChEMBL document CHEMBL4251751 (J Med Chem, 2018).

Data set [1] deals with T1, Cysteinyl leukotriene receptor 1 (Homo sapiens, UniProt Q9Y271).
T1 sequence (Q9Y271 whole entry): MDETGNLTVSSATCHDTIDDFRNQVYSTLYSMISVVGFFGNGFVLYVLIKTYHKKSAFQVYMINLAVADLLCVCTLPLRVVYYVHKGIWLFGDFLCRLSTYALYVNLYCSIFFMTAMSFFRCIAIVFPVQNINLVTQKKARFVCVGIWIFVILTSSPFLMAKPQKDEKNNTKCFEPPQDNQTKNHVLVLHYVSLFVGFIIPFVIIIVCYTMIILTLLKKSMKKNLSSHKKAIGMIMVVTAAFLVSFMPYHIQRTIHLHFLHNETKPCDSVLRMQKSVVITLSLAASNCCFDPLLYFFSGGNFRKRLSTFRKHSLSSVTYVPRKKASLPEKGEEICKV
In words: Antagonist potency at human CysLT1R expressed in African green monkey COS7 cells assessed as inhibition of LTD4-induced Ca2+ levels after 60 mins by fura-2/AM-fluorescence based spectrofluorimetry. In kind it is functional, cell-based. The conditions noted are these: read-out: pA2 (converted).

Data set [2] addresses T2, Bifunctional epoxide hydrolase 2 (Homo sapiens, UniProt P34913).
T2 sequence (P34913 whole entry): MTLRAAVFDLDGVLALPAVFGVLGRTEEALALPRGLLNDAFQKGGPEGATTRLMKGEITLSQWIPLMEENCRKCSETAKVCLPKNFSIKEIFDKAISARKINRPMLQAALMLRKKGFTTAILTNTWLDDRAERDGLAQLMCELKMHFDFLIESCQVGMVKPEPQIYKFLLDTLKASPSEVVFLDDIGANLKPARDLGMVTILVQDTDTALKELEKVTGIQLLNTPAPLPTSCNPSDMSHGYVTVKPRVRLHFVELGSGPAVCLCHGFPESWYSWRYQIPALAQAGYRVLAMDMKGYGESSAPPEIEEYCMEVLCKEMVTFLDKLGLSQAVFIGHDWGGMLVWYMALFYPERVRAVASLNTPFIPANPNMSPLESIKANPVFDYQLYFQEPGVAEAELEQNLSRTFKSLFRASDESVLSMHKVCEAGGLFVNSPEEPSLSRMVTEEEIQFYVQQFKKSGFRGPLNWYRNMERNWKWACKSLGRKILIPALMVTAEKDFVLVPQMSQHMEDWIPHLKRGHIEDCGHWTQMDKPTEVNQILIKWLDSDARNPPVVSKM
The data set can be described thus: Inhibition of recombinant human sEH using PHOME as substrate preincubated for 30 mins followed by substrate addition and measured after 30 mins by spectrofluorimetry.

Data set [3] concerns the target T3, Peroxisome proliferator-activated receptor gamma (Homo sapiens, UniProt P37231).
T3 sequence (P37231 whole entry): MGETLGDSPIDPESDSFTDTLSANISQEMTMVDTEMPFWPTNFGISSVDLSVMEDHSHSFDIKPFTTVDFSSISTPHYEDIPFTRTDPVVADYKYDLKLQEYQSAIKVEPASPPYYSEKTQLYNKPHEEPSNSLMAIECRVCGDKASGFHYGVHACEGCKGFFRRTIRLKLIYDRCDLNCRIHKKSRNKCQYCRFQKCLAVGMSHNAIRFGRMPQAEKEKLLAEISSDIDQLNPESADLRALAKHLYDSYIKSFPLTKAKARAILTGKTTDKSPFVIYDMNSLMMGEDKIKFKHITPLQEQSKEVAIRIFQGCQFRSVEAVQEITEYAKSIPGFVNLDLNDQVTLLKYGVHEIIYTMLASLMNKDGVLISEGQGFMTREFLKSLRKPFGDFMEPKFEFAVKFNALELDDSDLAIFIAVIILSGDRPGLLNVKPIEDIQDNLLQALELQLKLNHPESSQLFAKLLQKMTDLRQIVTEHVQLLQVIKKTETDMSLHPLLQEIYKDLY
In words: Partial agonist activity at human PPARgamma LBD expressed HEK293T cells after 12 to 14 hrs by dual-glo luciferase reporter gene assay. On the technique in general: A reporter such as luciferase makes a cellular process visible.

The target in data set [4] is T4, Peroxisome proliferator-activated receptor gamma (Mus musculus) (UniProt P37238).
T4 sequence (whole entry): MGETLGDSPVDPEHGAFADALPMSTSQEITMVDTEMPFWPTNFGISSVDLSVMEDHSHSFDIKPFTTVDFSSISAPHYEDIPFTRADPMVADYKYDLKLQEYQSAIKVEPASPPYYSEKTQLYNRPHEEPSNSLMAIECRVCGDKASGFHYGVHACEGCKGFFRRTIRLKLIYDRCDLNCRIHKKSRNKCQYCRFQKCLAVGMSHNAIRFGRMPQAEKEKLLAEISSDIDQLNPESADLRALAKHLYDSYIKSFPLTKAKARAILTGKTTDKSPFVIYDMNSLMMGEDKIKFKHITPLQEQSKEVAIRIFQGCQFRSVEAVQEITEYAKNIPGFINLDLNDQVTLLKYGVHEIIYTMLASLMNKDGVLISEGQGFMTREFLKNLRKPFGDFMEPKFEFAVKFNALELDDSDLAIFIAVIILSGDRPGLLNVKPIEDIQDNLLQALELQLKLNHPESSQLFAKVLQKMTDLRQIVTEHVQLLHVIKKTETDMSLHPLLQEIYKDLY
In words: Agonist activity at PPARgamma in mouse 3T3-L1 cells assessed as increase in CPT1A mRNA expression at 1 uM after 15 days by quantitative real-time PCR method. In kind it is cell-based. In general terms: In qPCR the cycle at which signal appears reflects the starting amount.

The target in data set [5] is T5, Peroxisome proliferator-activated receptor gamma (Mus musculus, UniProt P37238).
T5 sequence (P37238 whole entry): T4 sequence (whole entry)
In words: Agonist activity at PPARgamma in mouse 3T3-L1 cells assessed as induction of adipocyte differentiation at 1 uM after 15 days by Oil Red O staining-based assay. In kind it is cell-based. The conditions noted are these: 3t3-l1, 360 h.

Data set [6] concerns the target T5, Peroxisome proliferator-activated receptor gamma. The data set can be described thus: Agonist activity at PPARgamma in mouse 3T3-L1 cells assessed as increase in CD36 mRNA expression at 1 uM after 15 days by quantitative real-time PCR method. In kind it is cell-based. The conditions noted are these: 3t3-l1, 360 h.
Data set [7] is described as follows: Lipophilicity, log D of the compound at 30 uM at pH 7.4 by HPLC method. The following applies: buffer. In kind it is physicochemical.
Data set [8] has as its target T6, Nuclear receptor subfamily 1 group I member 3 (Homo sapiens, UniProt Q14994).
T6 sequence (Q14994 whole entry): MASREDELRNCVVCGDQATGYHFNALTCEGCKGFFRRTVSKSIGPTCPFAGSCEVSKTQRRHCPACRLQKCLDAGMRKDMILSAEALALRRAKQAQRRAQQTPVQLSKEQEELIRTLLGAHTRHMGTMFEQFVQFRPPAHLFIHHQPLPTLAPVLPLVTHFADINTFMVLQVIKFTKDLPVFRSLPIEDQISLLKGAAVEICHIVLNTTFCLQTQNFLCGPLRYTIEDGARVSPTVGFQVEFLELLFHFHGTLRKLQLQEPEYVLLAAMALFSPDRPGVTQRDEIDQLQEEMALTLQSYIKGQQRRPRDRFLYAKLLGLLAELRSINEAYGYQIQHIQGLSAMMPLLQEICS
In words: Agonist activity at human CAR LBD expressed HEK293T cells at 10 uM after 12 to 14 hrs by dual-glo luciferase reporter gene assay. Type of data set: ADME.

In data set [9] the test system is Mus musculus. In words: Anti-inflammatory activity in zymosan-induced paw edema C57BL/6N mouse model assessed as reduction in paw edema at 10 mg/kg, po via gavage pretreated for 30 mins followed by zymosan injection and measured after 8 hrs post zymosan injection by plethysmometry. Type of data set: functional, organism-based. In outline: (§1)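 Zymosan was injected intraplantar into one hindpaw of C57BL/6N mice. Test compound or vehicle was given orally at 10 mg/kg 30 min beforehand. Paw edema was measured by plethysmometry at 8 h and 24 h after zymosan, with the contralateral hindpaw as a control.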

Data set [10] in a line: Aqueous solubility of the compound at 5 mg after 24 hrs by HPLC analysis. In kind it is physicochemical. The following applies: water.
The target in data set [11] is T7, Nuclear receptor subfamily 1 group I member 2 (Homo sapiens, UniProt O75469).
T7 sequence (O75469 whole entry): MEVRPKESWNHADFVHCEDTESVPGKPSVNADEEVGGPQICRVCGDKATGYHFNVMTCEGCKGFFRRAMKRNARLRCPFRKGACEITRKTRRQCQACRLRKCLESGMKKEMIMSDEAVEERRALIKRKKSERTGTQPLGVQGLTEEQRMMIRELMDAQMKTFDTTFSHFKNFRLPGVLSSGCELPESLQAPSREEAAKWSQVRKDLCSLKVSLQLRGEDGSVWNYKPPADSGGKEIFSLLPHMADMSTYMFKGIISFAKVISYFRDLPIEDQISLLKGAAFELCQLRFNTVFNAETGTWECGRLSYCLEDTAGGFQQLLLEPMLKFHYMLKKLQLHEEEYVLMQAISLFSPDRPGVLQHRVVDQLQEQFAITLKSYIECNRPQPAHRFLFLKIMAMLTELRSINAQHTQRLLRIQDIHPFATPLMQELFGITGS
In words: Agonist activity at human PXR LBD expressed HEK293T cells at 10 uM after 12 to 14 hrs by dual-glo luciferase reporter gene assay. Type of data set: ADME.

Data set [12] in a line: Metabolic stability in Sprague-Dawley rat liver microsomes assessed as compound remaining at 10 uM in presence of NADPH regenerating system after 4 hrs by HPLC analysis. In kind it is ADME, microsome. The following applies: read-out: Stability. (In general: Microsomes from liver hold many membrane-bound enzymes, among them those of drug oxidation.)
Data set [13] concerns Mus musculus. The data set can be described thus: Anti-inflammatory activity in zymosan-induced paw edema C57BL/6N mouse model assessed as reduction in paw edema at 10 mg/kg, po via gavage pretreated for 30 mins followed by zymosan injection and measured after 24 hrs post zymosan injection by plethysmometry. Type of data set: functional, organism-based. In outline:
as §1

pEC50, pIC50: −log10 of the molar value. Converted amounts (≈) assume the structure as drawn. The source made the active and inactive calls. The rule behind the calls is not given here.

In the case of `COc1cc(C(=O)NS(=O)(=O)c2cccc(Cl)c2)ccc1Cc1cn(C)c2ccc(NC(=O)NC3CCCCC3)cc12`, in data set [1], the Kb was 1.26 nM. Besides, the pIC50 in data set [2] was 6.17. In data set [3], this molecule showed a negative logarithm of the EC50 (pEC50) of 6.43.

As to `COc1cc(C(=O)NS(=O)(=O)c2cccc(Cl)c2)ccc1Cc1cn(C)c2ccc(NC(=O)OC3CCCC3)cc12`, the Kb in data set [1] is 0.1 nM. The negative logarithm of the IC50 (pIC50) in data set [2] is 5.15. Also, in data set [3], the pEC50 was 6.85.

Regarding `COc1cc(C(=O)NS(=O)(=O)c2cccc(F)c2)ccc1Cc1cn(C)c2ccc(NC(=O)NC3CCCCC3)cc12`, the Kb in data set [1] was 12.6 nM. Besides, in data set [2], the pIC50 was 6.39. The negative-log EC50 (pEC50) in data set [3] was 6.70.

For `COc1cc(C(=O)NS(=O)(=O)c2ccccc2C)ccc1Cc1cn(C)c2ccc(NC(=O)NC3CCCCC3)cc12`, in [1], the Kb was 25.1 nM. For the same molecule, the negative-log IC50 (pIC50) in data set [2] is 6.82. In data set [3], this molecule gave a pEC50 of 6.17.

In the case of `COc1cc(C(=O)NS(=O)(=O)c2ccccc2)ccc1Cc1cn(C)c2ccc(NC(=O)OC3CCCC3)cc12`, the Kb in data set [1] is 0.0794 nM. Further, in [2], the pIC50 was 5.60. Also, the pEC50 in [3] was 6.64.

On to `CN(CCOc1ccc(CC2SC(=O)NC2=O)cc1)c1ccccn1` (stereo unspecified) [ROSIGLITAZONE], for which, in data set [4], the result was Active. Further, the outcome in data set [5] and in data set [6] was Active.

For the molecule `COc1cc(C(=O)NS(=O)(=O)c2cccc(C(F)(F)F)c2)ccc1Cc1cn(C)c2ccc(NC(=O)NC3CCCCC3)cc12`, the Kb in data set [1] is 5.01 nM. In addition, the negative logarithm of the IC50 (pIC50) in [2] is 5.83. Also, in [3], the pEC50 is 6.46.

In the case of `COc1cc(C(=O)NS(=O)(=O)c2ccccc2C)ccc1Cc1cn(C)c2ccc(NC(=O)NC3CCCC3)cc12`, the Kb in data set [1] is 0.794 nM. Further, in data set [2], the pIC50 is 6.23. Moreover, the pEC50 in data set [3] was 5.60.

`COc1cc(C(=O)NS(=O)(=O)c2ccccc2C)ccc1Cc1cn(C)c2ccc(NC(=O)OC3CCCC3)cc12` [ZAFIRLUKAST] had a logD at 30 µM in [7] of 2.47. The result in [8] and in [11] was Active. In addition, the outcome in [9] and in [13] was inactive. The same molecule had a solubility at 24 h in data set [10] of 0.14 µg/mL (≈ 0.243 µM). Also, the pIC50 in [2] is 5.70. The remaining at 4 h, 10 µM in data set [12] is 73%. Moreover, the pEC50 in data set [3] is 5.61.

As to `COc1cc(C(=O)NS(=O)(=O)c2cc(Cl)cc(Cl)c2)ccc1Cc1cn(C)c2ccc(NC(=O)NC3CCCCC3)cc12`, in data set [1], the Kb is 6.31 nM. Moreover, the pIC50 in data set [2] is 6.26. This molecule gave a negative logarithm of the EC50 (pEC50) in data set [3] of 6.13.

A word on the pIC50: it is −log10 of the IC50, conventionally taken in molar units. As usually defined, the pEC50 is the EC50 on a negative log10 scale, so that one unit is a factor of ten. Usually logD stands for lipophilicity at a set pH, counting ionised and neutral species. By solubility is commonly meant how much of the substance goes into solution per volume.
